Results from ChEMBL document CHEMBL4152308, “Synthesis and biological evaluation of novel 2-oxo-1,2-dihydroquinoline-4-carboxamide derivatives for the treatment of esophageal squamous cell carcinoma” (Eur J Med Chem, 2018).
The source made the active and inactive calls. The rule behind the calls is not given here.

Assays:
[1] = test system: KYSE-70 cell line; test: Antiproliferative activity against human KYSE-70 cells after 72 hrs by MTT assay; type: functional, cell-based; conditions: KYSE-70, 72 h
Procedure, shortened: (§1)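 Cells grown as monolayers at 37 °C, 5% CO2, mycoplasma-checked, in exponential phase. Cells seeded in 96-well plates, 24 h attachment, then compound added for 72 h. MTT 0.3 mg/mL for 3 h at 37 °C, DMSO solubilization, absorbance at 570 nm. Inhibition = (1 − A/C) × 100%. IC50 from log(concentration) vs % inhibition plot; triplicate wells, SD from ≥3 independent experiments.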

[2] = test system: KYSE-410; test: Antiproliferative activity against human KYSE410 cells after 72 hrs by MTT assay; type: functional, cell-based; conditions: KYSE-410, 72 h; procedure, shortened: as §1
[3] = test system: KYSE-410; test: Induction of autophagy in human KYSE410 cells assessed as increase in LC3B level at 10 to 50 uM after 24 hrs by Western blot analysis; type: functional, cell-based
Procedure, shortened: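 Cells treated 24 h at indicated concentrations, with bafilomycin for induced-LC3B readouts. Lysis in RIPA with protease inhibitors, BCA protein assay, samples heated 5 min at 100 °C. Equal protein run on 15% SDS-PAGE, transferred to PVDF. Anti-LC3B primary overnight at 4 °C, GAPDH as loading control, anti-rabbit secondary, TBST washes.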

[4] = test system: KYSE-410; test: Cell cycle arrest in human KYSE410 cells assessed as accumulation at G2 phase at 1 uM after 24 to 48 hrs by propidium iodide staining based flow cytometry (reference value: 12.2%); type: functional
[5] = test system: KYSE-410; test: Cell cycle arrest in human KYSE410 cells assessed as accumulation at G1 phase at 5 uM after 24 to 48 hrs by propidium iodide staining based flow cytometry (reference value: 65.4%); type: functional
[6] = test system: MIA PaCa-2; test: Antiproliferative activity against human MIAPaCa2 cells after 72 hrs by MTT assay; type: functional, cell-based; conditions: MIA PaCa-2, 72 h; procedure, shortened: as §1
[7] = test system: KYSE-410; test: Cell cycle arrest in human KYSE410 cells assessed as accumulation at S phase at 1 uM after 24 to 48 hrs by propidium iodide staining based flow cytometry (reference value: 22.3%); type: functional
[8] = test system: OVCAR-8; test: Antiproliferative activity against human OVCAR8 cells after 72 hrs by MTT assay; type: functional, cell-based; conditions: OVCAR-8, 72 h; procedure, shortened: as §1
[9] = test system: KYSE-410; test: Cell cycle arrest in human KYSE410 cells assessed as accumulation at G1 phase at 1 uM after 24 to 48 hrs by propidium iodide staining based flow cytometry (reference value: 65.4%); type: functional
[10] = test system: KYSE-410; test: Cell cycle arrest in human KYSE410 cells assessed as accumulation at S phase at 5 uM after 24 to 48 hrs by propidium iodide staining based flow cytometry (reference value: 22.3%); type: functional
[11] = test system: SK-OV-3; test: Antiproliferative activity against human SKOV3 cells after 72 hrs by MTT assay; type: functional, cell-based; conditions: SK-OV-3, 72 h; procedure, shortened: as §1
[12] = test system: KYSE-410; test: Cell cycle arrest in human KYSE410 cells assessed as accumulation at G2 phase at 5 uM after 24 to 48 hrs by propidium iodide staining based flow cytometry (reference value: 12.2%); type: functional

O=C(Nc1cc(F)cc(F)c1)c1cc(=O)[nH]c2cc(Cl)ccc12
IC50 [1]: 9 µM | IC50 [2]: 11 µM

O=C(Nc1cc(F)cc(F)c1)c1cc(=O)[nH]c2cc(O)ccc12
IC50 [1]: > 20 µM | IC50 [2]: > 20 µM

O=C(Nc1ccc(Cl)cc1)c1ccnc2cc(Br)ccc12
IC50 [1]: > 20 µM | IC50 [2]: > 20 µM

O=C(Nc1cccc(OC(F)(F)F)c1)c1cc(=O)[nH]c2cc(Br)ccc12
IC50 [1]: > 20 µM | IC50 [2]: 14 µM

O=C(Nc1cccc(F)c1)c1cc(=O)[nH]c2cc(-c3cccnc3F)ccc12
IC50 [1]: > 20 µM | IC50 [2]: 11.6 µM

O=C(Nc1ccc(C(F)(F)F)cc1)c1cc(=O)[nH]c2cc(Br)ccc12
IC50 [1]: > 20 µM | IC50 [2]: > 20 µM

CC(C)(C)c1ccc(-c2ccc3c(C(=O)Nc4cccc(F)c4)cc(=O)[nH]c3c2)cc1
IC50 [1]: > 20 µM | IC50 [2]: > 20 µM

COc1ccc2c(C(=O)Nc3cc(F)cc(F)c3)cc(=O)[nH]c2c1
IC50 [1]: > 20 µM | IC50 [2]: > 20 µM

O=C(Nc1cccc(Cl)c1)c1cc(=O)[nH]c2cc(Br)ccc12
IC50 [1]: > 20 µM | IC50 [2]: > 20 µM

CCN(CC)CCCC(C)Nc1ccc2c(C(=O)Nc3cccc(F)c3)cc(=O)[nH]c2c1 (configuration not stated)
IC50 [1]: > 20 µM | IC50 [2]: > 20 µM | Activity [3]: Active

O=C(Nc1ccc(F)cc1)c1cc(=O)[nH]c2cc(Br)ccc12
IC50 [1]: > 20 µM | IC50 [2]: > 20 µM

O=C(Nc1cccc(F)c1)c1cc(=O)[nH]c2cc(-c3cccc(F)c3)ccc12
IC50 [1]: 12 µM | IC50 [2]: 10.9 µM

O=C(c1ccnc2cc(Br)ccc12)N1CCCCC1
IC50 [1]: > 20 µM | IC50 [2]: > 20 µM

Cc1ccc(-c2ccc3c(C(=O)Nc4cccc(F)c4)cc(=O)[nH]c3c2)cc1
IC50 [1]: > 20 µM | IC50 [2]: > 20 µM

O=C(Nc1cccc(F)c1)c1cc(=O)[nH]c2cc(-c3ccccc3F)ccc12
IC50 [1]: > 20 µM | IC50 [2]: > 20 µM

COc1ccc2c(C(=O)Nc3cc(F)cc(F)c3)cc(=O)[nH]c2n1
IC50 [1]: > 20 µM | IC50 [2]: > 20 µM

O=C(Nc1cccc(F)c1)c1cc(=O)n(O)c2ccccc12
IC50 [1]: > 20 µM | IC50 [2]: > 20 µM

C#Cc1ccc2c(C(=O)Nc3cccc(F)c3)cc(=O)[nH]c2c1
IC50 [1]: 9.5 µM | IC50 [2]: 9.7 µM

C=Cc1ccc2c(C(=O)Nc3cccc(F)c3)cc(=O)[nH]c2c1
IC50 [1]: 9.7 µM | IC50 [2]: 13.6 µM

O=C(Nc1ccccn1)c1cc(=O)[nH]c2cc(Br)ccc12
Activity [4]: 10.8% | Activity [5]: 62.1% | IC50 [6]: 21.3 µM | Activity [7]: 18.5% | IC50 [8]: > 20 µM | IC50 [1]: 11 µM | Activity [9]: 70.8% | Activity [10]: 19.5% | IC50 [2]: 9.8 µM | IC50 [11]: > 20 µM | Activity [12]: 18.5%

CCN(CC)CCCC(C)Nc1ccc(NC(=O)c2cc(=O)[nH]c3cc(F)ccc23)cc1F (configuration not stated)
IC50 [1]: > 20 µM | IC50 [2]: > 20 µM | Activity [3]: Active

O=C(Nc1cccc(C(F)(F)F)c1)c1cc(=O)[nH]c2cc(Br)ccc12
IC50 [1]: > 20 µM | IC50 [2]: > 20 µM

O=C(Nc1cccc(F)c1)c1cc(=O)[nH]c2cc(C3=CCOCC3)ccc12
IC50 [6]: 8.8 µM | IC50 [8]: 21.8 µM | IC50 [1]: 10.5 µM | IC50 [2]: 12.1 µM | IC50 [11]: 13.3 µM

CCN(CC)CCCC(C)Nc1ccnc2cc(Cl)ccc12 (configuration not stated) [CHLOROQUINE]
Activity [4]: 13.7% | Activity [5]: 64.3% | Activity [7]: 20.7% | Activity [9]: 65.6% | Activity [10]: 24.4% | Activity [12]: 11.3%

O=C(Nc1cccc(F)c1)c1cc(=O)[nH]c2cc(-c3ccc(F)nc3)ccc12
IC50 [1]: > 20 µM | IC50 [2]: > 20 µM

O=C(Nc1cccc(F)c1)c1cc(=O)[nH]c2cc(-c3ccncc3)ccc12
IC50 [1]: > 20 µM | IC50 [2]: > 20 µM

O=C(Nc1ccc(F)cc1F)c1cc(=O)[nH]c2cc(Br)ccc12
IC50 [1]: > 20 µM | IC50 [2]: > 20 µM
